Test results taken from ChEMBL document CHEMBL2385053, “Novel isoquinoline derivatives as antimicrobial agents” (2013).

What was measured:
Aspergillus parasiticus [1] = test: Fungicidal activity against Aspergillus parasiticus CECT 2681 at 1 ug/disk after 72 hrs by paper disk-agar diffusion method; type: functional; details: CECT 2681, 72 h, read-out: IZ
Outline: (§1)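 Fungi grown on potato dextrose agar for 7 days at 28 °C. Conidia suspended to about 10⁶/mL in 0.05% Tween 80 in sterile water. 1 mL suspension added to 15 mL PDA; four impregnated 0.5 cm disks placed after setting. Inhibition zone measured at 72 h; mean ± SE of three independent experiments. Vehicle disks as negative control; benomyl dose set per fungal species.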

[2] = test system: Phytophthora citrophthora; test: Fungicidal activity against Phytophthora citrophthora CECT 2353 at 1.5 ug/disk after 72 hrs by paper disk-agar diffusion method; type: functional; details: CECT 2353, 72 h, read-out: IZ; outline: as §1
Trichoderma viride [3] = test: Fungicidal activity against Trichoderma viride CECT 2423 at 1 ug/disk after 72 hrs by paper disk-agar diffusion method; type: functional; details: CECT 2423, 72 h, read-out: IZ; outline: as §1
Geotrichum candidum = test: Fungicidal activity against Geotrichum candidum CCM 245 at 0.2 mg/disk after 72 hrs by paper disk-agar diffusion method; type: functional
Outline: (§2)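 Fungi were grown on potato dextrose agar (PDA) for 7 days at 28 °C. Conidia were suspended to ~10⁶/mL in 0.05% Tween 80 in sterile water, and 1 mL was mixed into 15 mL PDA. Four 0.5 cm paper disks (0.2 mg/disk) were placed on the set agar. Controls were vehicle-only disks and benomyl at species-dependent doses. The inhibition zone was read in mm at 72 h as the mean ± SE of three independent experiments.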

Fusarium culmorum [4] = test: Fungicidal activity against Fusarium culmorum CCM 172 at 10 ug/disk after 72 hrs by paper disk-agar diffusion method; type: functional; details: CCM 172, 72 h, read-out: IZ; outline: as §1
Aspergillus parasiticus [5] = test: Fungicidal activity against Aspergillus parasiticus CECT 2681 at 0.2 mg/disk after 72 hrs by paper disk-agar diffusion method; type: functional; outline: as §2
[6] = test system: Phytophthora citrophthora; test: Fungicidal activity against Phytophthora citrophthora CECT 2353 at 0.2 mg/disk after 72 hrs by paper disk-agar diffusion method; type: functional; outline: as §2
Trichoderma viride [7] = test: Fungicidal activity against Trichoderma viride CECT 2423 at 0.2 mg/disk after 72 hrs by paper disk-agar diffusion method; type: functional; outline: as §2
Fusarium culmorum [8] = test: Fungicidal activity against Fusarium culmorum CCM 172 at 0.2 mg/disk after 72 hrs by paper disk-agar diffusion method; type: functional; outline: as §2
Escherichia coli [9] = test: Bactericidal activity against Escherichia coli CECT 100 at 0.2 mg/disk after 24 hrs by paper disk-agar diffusion method relative to control; type: functional
Escherichia coli [10] = test: Bactericidal activity against Escherichia coli CECT 100 at 0.2 mg/disk after 24 hrs by paper disk-agar diffusion method; type: functional
Outline: (§3)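 Each bacterial strain was taken from a 24-h culture on solid medium, reactivated in Nutrient Broth, and grown a further 24 h at 28 or 37 °C depending on the strain. 1 mL of suspension was mixed with 15 mL Plate Count Agar. Four 0.5 cm paper disks (0.2 mg/disk) were placed on the set agar. Controls were vehicle-only disks and tetracycline. Plates were incubated 24 h, dark, 28 or 37 °C. The inhibition zone was read in mm as the mean ± SE of three independent experiments.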

[11] = test system: Pectobacterium carotovorum; test: Bactericidal activity against Erwinia carotovora CECT 225 at 0.2 mg/disk after 24 hrs by paper disk-agar diffusion method; type: functional; outline: as §3
Escherichia coli [12] = test: Bactericidal activity against Escherichia coli CECT 405 at 0.2 mg/disk after 24 hrs by paper disk-agar diffusion method; type: functional; outline: as §3
Salmonella typhi = test: Bactericidal activity against Salmonella typhi CECT 409 at 0.2 mg/disk after 24 hrs by paper disk-agar diffusion method; type: functional, Salmonella enterica subsp. enterica serovar Typhi
Outline: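 Paper disk-agar diffusion, run in triplicate. 24-h culture reactivated in nutrient broth and grown a further 24 h at 28 or 37 °C by species. 1 mL suspension mixed into 15 mL plate count agar. Four 0.5 cm disks placed per plate, incubated 24 h in the dark. Inhibition zone (mm) reported as mean ± SE of three independent experiments; vehicle disks as negative control.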

Enterococcus faecalis [13] = test: Bactericidal activity against Enterococcus faecalis CECT 481 at 0.2 mg/disk after 24 hrs by paper disk-agar diffusion method; type: functional; outline: as §3
Staphylococcus aureus [14] = test: Bactericidal activity against Staphylococcus aureus CECT 86 at 0.2 mg/disk after 24 hrs by paper disk-agar diffusion method; type: functional; outline: as §3
Bacillus cereus [15] = test: Bactericidal activity against Bacillus cereus CECT 148 at 0.2 mg/disk after 24 hrs by paper disk-agar diffusion method; type: functional; outline: as §3
Escherichia coli [16] = test: Bactericidal activity against Escherichia coli CECT 405 at 0.2 mg/disk after 24 hrs by paper disk-agar diffusion method relative to control; type: functional
Staphylococcus aureus [17] = test: Bactericidal activity against Staphylococcus aureus CECT 86 at 0.2 mg/disk after 24 hrs by paper disk-agar diffusion method relative to control; type: functional
Bacillus cereus [18] = test: Bactericidal activity against Bacillus cereus CECT 148 at 0.2 mg/disk after 24 hrs by paper disk-agar diffusion method relative to control; type: functional
[19] = test system: Pectobacterium carotovorum; test: Bactericidal activity against Erwinia carotovora CECT 225 at 0.2 mg/disk after 24 hrs by paper disk-agar diffusion method relative to control; type: functional
Enterococcus faecalis [20] = test: Bactericidal activity against Enterococcus faecalis CECT 481 at 0.2 mg/disk after 24 hrs by paper disk-agar diffusion method relative to control; type: functional

## CCCCNC(=O)n1c(NC(=O)OC)nc2ccccc21 [BENOMYL]
Aspergillus parasiticus [1]
  zone of inhibition at 1 µg/disc: 18 mm
[2]
  zone of inhibition at 1.5 µg/disc: 24.5 mm
Trichoderma viride [3]
  zone of inhibition at 1 µg/disc: 22 mm
Geotrichum candidum
  inhibition zone (IZ): 0 mm
Fusarium culmorum [4]
  zone of inhibition at 10 µg/disc: 18 mm

## COc1cc2c(cc1OC)C(CCCCCOC(=O)Nc1ccccc1)N(C)CC2 (stereo not given)
Aspergillus parasiticus [5]
  inhibition zone (IZ): 0 mm
[6]
  inhibition zone (IZ): 0 mm
Trichoderma viride [7]
  inhibition zone (IZ): 5.75 mm
Geotrichum candidum
  inhibition zone (IZ): 6.25 mm
Fusarium culmorum [8]
  inhibition zone (IZ): 7 mm
Escherichia coli [9]
  Activity: 59%
Escherichia coli [10]
  inhibition zone (IZ): 15.17 mm
[11]
  inhibition zone (IZ): 10.67 mm
Escherichia coli [12]
  inhibition zone (IZ): 12.33 mm
Salmonella typhi
  inhibition zone (IZ): 12 mm
Enterococcus faecalis [13]
  inhibition zone (IZ): 14.17 mm
Staphylococcus aureus [14]
  inhibition zone (IZ): 15 mm
Bacillus cereus [15]
  inhibition zone (IZ): 12.67 mm

## COc1ccc(NC(=O)OCCCCCC2c3cc(OC)c(OC)cc3CCN2C)cc1 (stereo not given)
Aspergillus parasiticus [5]
  inhibition zone (IZ): 0 mm
[6]
  inhibition zone (IZ): 0 mm
Trichoderma viride [7]
  inhibition zone (IZ): 6.17 mm
Geotrichum candidum
  inhibition zone (IZ): 6.67 mm
Fusarium culmorum [8]
  inhibition zone (IZ): 0 mm
Escherichia coli [16]
  Activity: 52%
Staphylococcus aureus [17]
  Activity: 51%
Escherichia coli [10]
  inhibition zone (IZ): 11.67 mm
[11]
  inhibition zone (IZ): 9.67 mm
Escherichia coli [12]
  inhibition zone (IZ): 13.33 mm
Salmonella typhi
  inhibition zone (IZ): 11.33 mm
Enterococcus faecalis [13]
  inhibition zone (IZ): 14.67 mm
Staphylococcus aureus [14]
  inhibition zone (IZ): 13.67 mm
Bacillus cereus [15]
  inhibition zone (IZ): 10.33 mm

## COc1cc2c(cc1OC)C(CCCCCOC(=O)CCc1ccc(F)cc1)N(C)CC2 (stereo not given)
Aspergillus parasiticus [5]
  inhibition zone (IZ): 0 mm
[6]
  inhibition zone (IZ): 6 mm
Trichoderma viride [7]
  inhibition zone (IZ): 8.33 mm
Geotrichum candidum
  inhibition zone (IZ): 8.33 mm
Fusarium culmorum [8]
  inhibition zone (IZ): 7.67 mm
Bacillus cereus [18]
  Activity: 49%
Escherichia coli [9]
  Activity: 46%
Escherichia coli [10]
  inhibition zone (IZ): 11.83 mm
[11]
  inhibition zone (IZ): 11.67 mm
Escherichia coli [12]
  inhibition zone (IZ): 8.83 mm
Salmonella typhi
  inhibition zone (IZ): 9.17 mm
Enterococcus faecalis [13]
  inhibition zone (IZ): 9.33 mm
Staphylococcus aureus [14]
  inhibition zone (IZ): 10.33 mm
Bacillus cereus [15]
  inhibition zone (IZ): 11.33 mm

## COc1cc2c(cc1OC)C(CCCCCOC(=O)Nc1ccc(F)cc1)N(C)CC2 (stereo not given)
[19]
  Activity: 64%
Enterococcus faecalis [20]
  Activity: 64%
Escherichia coli [10]
  inhibition zone (IZ): 12.33 mm
[11]
  inhibition zone (IZ): 22.33 mm
Escherichia coli [12]
  inhibition zone (IZ): 12 mm
Salmonella typhi
  inhibition zone (IZ): 14.67 mm
Enterococcus faecalis [13]
  inhibition zone (IZ): 20 mm
Staphylococcus aureus [14]
  inhibition zone (IZ): 14 mm
Bacillus cereus [15]
  inhibition zone (IZ): 14.33 mm
